According to ChEMBL document CHEMBL4325826, “Identification of a Selective, Non-Prostanoid EP2 Receptor Agonist for the Treatment of Glaucoma: Omidenepag and its Prodrug Omidenepag Isopropyl” (J Med Chem, 2018):
Activity calls are given as the source filed them. The calls are words filed in the database; no cut-off is given here.

Legend:
[1] = target: T1, Prostaglandin E2 receptor EP2 subtype (Homo sapiens, UniProt P43116); assay: Displacement of [3H]prostaglandin E2 from human EP2 receptor expressed in HEK293 cell membranes after 60 mins by liquid scintillation counting
T1 sequence (P43116 whole entry): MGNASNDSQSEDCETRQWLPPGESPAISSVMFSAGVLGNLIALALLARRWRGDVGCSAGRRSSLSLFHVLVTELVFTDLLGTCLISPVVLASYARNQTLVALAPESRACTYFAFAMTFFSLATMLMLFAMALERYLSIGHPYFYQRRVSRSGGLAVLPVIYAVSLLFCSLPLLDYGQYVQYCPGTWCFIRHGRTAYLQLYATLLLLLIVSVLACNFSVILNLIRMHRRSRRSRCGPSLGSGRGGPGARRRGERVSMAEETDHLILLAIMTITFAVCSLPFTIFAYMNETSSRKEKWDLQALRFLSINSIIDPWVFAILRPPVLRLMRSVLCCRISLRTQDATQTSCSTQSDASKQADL

[2] = target: T1, Prostaglandin E2 receptor EP2 subtype; assay: Agonist activity at recombinant human EP2 receptor expressed in HEK293 cells assessed as induction of cAMP accumulation after 30 mins; format: functional, cell-based
Outline: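 HEK293 cells stably expressing h-EP2 grown in MEM with 10% FBS, seeded at 2 × 10^4 cells/well. Next day switched to serum-free MEM with 500 µM IBMX (final) for 30 min at 37 °C, then test compound in DMSO added for 30 min at 37 °C. Cells lysed, cAMP quantified by EIA or HTRF kit.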

[3] = target: T2, Prostaglandin E2 receptor EP1 subtype (Homo sapiens, UniProt P34995); assay: Displacement of [3H]prostaglandin E2 from recombinant human full length EP1 receptor expressed in Chem-1 cell membranes after 60 mins by liquid scintillation counting
T2 sequence (P34995 whole entry): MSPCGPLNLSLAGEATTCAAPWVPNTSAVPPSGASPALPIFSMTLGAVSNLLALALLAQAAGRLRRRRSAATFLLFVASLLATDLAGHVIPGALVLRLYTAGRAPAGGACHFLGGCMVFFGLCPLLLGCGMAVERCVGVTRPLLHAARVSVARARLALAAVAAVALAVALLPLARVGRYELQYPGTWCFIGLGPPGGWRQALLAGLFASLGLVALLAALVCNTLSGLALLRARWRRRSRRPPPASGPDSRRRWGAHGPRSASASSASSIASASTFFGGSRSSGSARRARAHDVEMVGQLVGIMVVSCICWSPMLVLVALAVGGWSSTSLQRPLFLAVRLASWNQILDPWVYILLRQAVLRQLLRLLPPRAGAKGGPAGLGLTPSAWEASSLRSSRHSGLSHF

[4] = target: T3, Prostaglandin E2 receptor EP3 subtype (Homo sapiens, UniProt P43115); assay: Displacement of [3H]prostaglandin E2 from recombinant human full length EP3 receptor expressed in Chem-1 cell membranes after 60 mins by liquid scintillation counting
T3 sequence (P43115 whole entry): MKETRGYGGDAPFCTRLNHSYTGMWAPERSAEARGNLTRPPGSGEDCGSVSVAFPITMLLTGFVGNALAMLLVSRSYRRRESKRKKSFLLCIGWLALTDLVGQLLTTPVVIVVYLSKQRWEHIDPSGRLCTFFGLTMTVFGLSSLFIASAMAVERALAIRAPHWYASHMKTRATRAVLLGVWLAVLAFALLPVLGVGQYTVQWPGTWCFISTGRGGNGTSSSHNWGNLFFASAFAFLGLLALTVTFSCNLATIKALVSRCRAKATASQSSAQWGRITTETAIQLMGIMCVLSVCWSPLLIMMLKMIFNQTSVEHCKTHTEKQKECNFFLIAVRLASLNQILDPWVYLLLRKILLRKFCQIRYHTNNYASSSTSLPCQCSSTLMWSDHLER

[5] = target: Prostaglandin E2 receptor EP4 subtype (Homo sapiens, UniProt P35408); assay: Displacement of [3H]prostaglandin E2 from recombinant human full length EP4 receptor expressed in Chem-1 cell membranes after 60 mins by liquid scintillation counting
Sequence of Prostaglandin E2 receptor EP4 subtype (P35408 whole entry): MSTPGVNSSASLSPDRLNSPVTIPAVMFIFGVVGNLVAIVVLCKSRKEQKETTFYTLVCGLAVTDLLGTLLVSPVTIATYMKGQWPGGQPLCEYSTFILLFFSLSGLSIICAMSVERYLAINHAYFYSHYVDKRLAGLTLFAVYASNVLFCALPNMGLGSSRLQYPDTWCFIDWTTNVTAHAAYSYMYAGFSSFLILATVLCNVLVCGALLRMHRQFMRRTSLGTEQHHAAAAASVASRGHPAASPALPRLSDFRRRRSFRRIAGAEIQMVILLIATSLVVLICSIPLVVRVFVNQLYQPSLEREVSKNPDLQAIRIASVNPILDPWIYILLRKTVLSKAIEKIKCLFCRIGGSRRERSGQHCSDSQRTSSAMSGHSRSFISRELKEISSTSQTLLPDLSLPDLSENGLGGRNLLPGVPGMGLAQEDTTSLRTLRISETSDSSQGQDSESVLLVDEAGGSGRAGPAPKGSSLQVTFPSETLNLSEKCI

[6] = Apparent permeability of the compound at 100 uM after 5 hrs by PAMPA; format: ADME
[7] = system: Cynomolgus monkey; assay: Reduction of intraocular pressure in ocular normotensive cynomolgus monkey administered topically to the eyes once daily at around 5 pm from day 1 to day 14 and measured at […] at day 8 and 15 post dose; format: functional, organism-based; details: Macaca fascicularis
[8] = system: Cynomolgus monkey; assay: Reduction of intraocular pressure in ocular normotensive cynomolgus monkey at 0.01% administered topically to the eyes once daily at around 5 pm from day 1 to day 14 and measured at 10 am at day 8 and 15 post dose; details: Macaca fascicularis
[9] = Apparent permeability from apical side at pH 7.4 to basolateral side at pH 7.4 in human Caco2 cells a 10 uM after 30 to 120 mins by HPLC-MS analysis; format: ADME, cell-based; details: Caco-2, pH 7.4
[10] = Apparent permeability from apical side at pH 6.5 to basolateral side at pH 7.4 in human Caco2 cells a 10 uM after 30 to 120 mins by HPLC-MS analysis; format: ADME, cell-based; details: Caco-2, pH 6.5
[11] = Drug metabolism in human liver microsomes assessed as metabolic rate at 10 uM after 30 mins by HPLC-MS analysis; format: ADME, Microsome; details: 0.5 h
[12] = target: T4, Cytochrome P450 3A4 (Homo sapiens, UniProt P08684); assay: Inhibition of recombinant human CYP3A4 using 7-benzyloxyquinoline fluorescent substrate in presence of NADPH-generating system after 15 mins; format: ADME
T4 sequence (P08684 whole entry, canonical isoform): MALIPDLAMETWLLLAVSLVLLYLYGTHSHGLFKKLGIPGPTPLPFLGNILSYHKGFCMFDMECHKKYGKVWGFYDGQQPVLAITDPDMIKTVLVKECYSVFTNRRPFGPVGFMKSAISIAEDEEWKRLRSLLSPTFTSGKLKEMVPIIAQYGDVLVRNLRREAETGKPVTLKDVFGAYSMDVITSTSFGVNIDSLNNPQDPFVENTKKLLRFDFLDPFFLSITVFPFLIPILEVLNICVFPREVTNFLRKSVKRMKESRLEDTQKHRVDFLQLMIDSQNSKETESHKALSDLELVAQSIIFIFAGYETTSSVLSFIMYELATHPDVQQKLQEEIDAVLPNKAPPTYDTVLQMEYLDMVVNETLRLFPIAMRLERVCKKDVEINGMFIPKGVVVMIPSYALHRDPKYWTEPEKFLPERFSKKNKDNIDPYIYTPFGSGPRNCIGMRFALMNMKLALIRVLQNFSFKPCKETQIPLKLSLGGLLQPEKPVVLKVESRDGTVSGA
Outline: (§1)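 Each recombinant human CYP isoform (3A4, 2D6, 2C9, 2C19, 1A2) tested for inhibition by compound.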

[13] = target: Cytochrome P450 2D6 (Homo sapiens, UniProt P10635); assay: Inhibition of recombinant human CYP2D6 using 3-(2-(N,N-diethyl-N-methylammonium)ethyl)-7-methoxy-4-methylcoumariniodide fluorescent substrate in presence of NADPH-generating system after 15 mins; format: ADME; outline: as §1
Sequence of Cytochrome P450 2D6 (P10635 whole entry): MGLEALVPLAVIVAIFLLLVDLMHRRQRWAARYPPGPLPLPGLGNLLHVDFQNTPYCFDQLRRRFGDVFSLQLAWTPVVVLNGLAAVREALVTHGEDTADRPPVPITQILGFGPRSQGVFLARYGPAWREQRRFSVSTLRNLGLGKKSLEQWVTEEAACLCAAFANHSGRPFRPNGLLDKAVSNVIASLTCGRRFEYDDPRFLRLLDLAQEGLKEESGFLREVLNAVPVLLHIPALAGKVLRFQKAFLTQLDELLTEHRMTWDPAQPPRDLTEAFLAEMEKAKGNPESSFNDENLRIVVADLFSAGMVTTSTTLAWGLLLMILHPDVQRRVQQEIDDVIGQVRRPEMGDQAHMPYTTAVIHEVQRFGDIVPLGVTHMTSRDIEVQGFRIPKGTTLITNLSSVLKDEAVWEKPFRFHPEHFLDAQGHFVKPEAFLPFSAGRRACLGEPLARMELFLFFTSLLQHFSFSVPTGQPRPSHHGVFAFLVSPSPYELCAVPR

[14] = target: Cytochrome P450 2C9 (Homo sapiens, UniProt P11712); assay: Inhibition of recombinant human CYP2C9 using 7-methoxy-4-(trifluoromethyl)coumarin fluorescent substrate in presence of NADPH-generating system after 15 mins; format: ADME; outline: as §1
Sequence of Cytochrome P450 2C9 (P11712 whole entry): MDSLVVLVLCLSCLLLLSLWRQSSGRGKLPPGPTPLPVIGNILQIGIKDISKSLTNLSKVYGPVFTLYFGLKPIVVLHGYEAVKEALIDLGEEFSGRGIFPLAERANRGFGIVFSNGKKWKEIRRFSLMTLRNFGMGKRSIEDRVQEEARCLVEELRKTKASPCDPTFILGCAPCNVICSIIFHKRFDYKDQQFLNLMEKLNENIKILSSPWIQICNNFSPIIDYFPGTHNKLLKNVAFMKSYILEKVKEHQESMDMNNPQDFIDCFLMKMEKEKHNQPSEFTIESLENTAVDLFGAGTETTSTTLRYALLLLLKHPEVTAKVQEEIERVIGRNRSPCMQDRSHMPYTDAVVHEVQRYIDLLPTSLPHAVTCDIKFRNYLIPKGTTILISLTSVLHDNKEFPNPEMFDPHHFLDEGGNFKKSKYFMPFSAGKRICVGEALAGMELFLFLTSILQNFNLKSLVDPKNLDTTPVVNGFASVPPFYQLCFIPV

[15] = target: Cytochrome P450 2C19 (Homo sapiens, UniProt P33261); assay: Inhibition of recombinant human CYP2C19 using 3-cyano-7-ethoxycoumarin fluorescent substrate in presence of NADPH-generating system after 15 mins; format: ADME; outline: as §1
Sequence of Cytochrome P450 2C19 (P33261 whole entry): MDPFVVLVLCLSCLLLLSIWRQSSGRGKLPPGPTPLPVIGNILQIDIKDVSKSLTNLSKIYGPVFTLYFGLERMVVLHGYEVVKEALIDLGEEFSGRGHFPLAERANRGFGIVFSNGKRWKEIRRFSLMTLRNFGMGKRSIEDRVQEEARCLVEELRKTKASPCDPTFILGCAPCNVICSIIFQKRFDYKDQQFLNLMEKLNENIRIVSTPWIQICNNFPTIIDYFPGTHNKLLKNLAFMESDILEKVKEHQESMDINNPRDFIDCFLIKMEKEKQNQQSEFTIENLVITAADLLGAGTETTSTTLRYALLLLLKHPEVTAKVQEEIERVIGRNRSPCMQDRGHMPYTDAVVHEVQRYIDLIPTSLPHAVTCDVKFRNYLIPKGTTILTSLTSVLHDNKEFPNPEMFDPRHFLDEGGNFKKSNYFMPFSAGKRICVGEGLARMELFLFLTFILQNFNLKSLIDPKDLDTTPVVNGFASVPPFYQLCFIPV

[16] = target: T5, Cytochrome P450 1A2 (Homo sapiens, UniProt P05177); assay: Inhibition of recombinant human CYP1A2 using 3-cyano-7-ethoxycoumarin fluorescent substrate in presence of NADPH-generating system after 15 mins; format: ADME; outline: as §1
T5 sequence (P05177 whole entry): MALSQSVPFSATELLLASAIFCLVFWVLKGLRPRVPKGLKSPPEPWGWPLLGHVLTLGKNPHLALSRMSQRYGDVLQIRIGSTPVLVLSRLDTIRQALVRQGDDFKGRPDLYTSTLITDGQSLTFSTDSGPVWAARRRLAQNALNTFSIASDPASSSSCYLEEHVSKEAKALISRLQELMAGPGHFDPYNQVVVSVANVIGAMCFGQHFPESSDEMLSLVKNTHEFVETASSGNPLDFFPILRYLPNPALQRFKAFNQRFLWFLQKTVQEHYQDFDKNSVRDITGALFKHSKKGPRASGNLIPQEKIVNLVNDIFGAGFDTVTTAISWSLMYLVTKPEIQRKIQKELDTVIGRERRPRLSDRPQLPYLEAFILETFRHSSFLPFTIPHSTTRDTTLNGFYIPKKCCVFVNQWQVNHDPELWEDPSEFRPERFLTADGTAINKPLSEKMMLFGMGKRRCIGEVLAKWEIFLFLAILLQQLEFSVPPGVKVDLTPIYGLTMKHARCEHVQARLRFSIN

[17] = target: T4, Cytochrome P450 3A4; assay: Induction of CYP3A4 in human Fa2N-4 cells up to 100 uM using testosterone as substrate incubated for 24 hrs followed by compound replacement for every 24 hrs during 72 hrs incubation period followed by substrate addition for 4 hrs by LC-MS analysis; format: ADME, cell-based
Outline: (§2)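 Human Fa2N-4 cells exposed to compound to assess CYP3A4 and CYP1A2 induction. Five concentrations, single experiment in triplicate.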

[18] = target: T5, Cytochrome P450 1A2; assay: Induction of CYP1A2 in human Fa2N-4 cells up to 100 uM using phenacetin as substrate incubated for 24 hrs followed by compound replacement for every 24 hrs during 72 hrs incubation period followed by substrate addition for 4 hrs by LC-MS analysis; format: ADME, cell-based; outline: as §2
[19] = target: T1, Prostaglandin E2 receptor EP2 subtype; assay: Potency index, ratio of CP-533,536 EC50 to compound EC50 for recombinant human EP2 receptor expressed in HEK293 cells by cAMP accumulation assay; format: functional, cell-based
[20] = system: Cynomolgus monkey; assay: Reduction of intraocular pressure in ocular normotensive cynomolgus monkey at 0.3 to 1% administered topically to the eyes once daily at around 5 pm from day 1 to day 14 and measured at 10 am at day 8 and 15 post dose; details: Macaca fascicularis

CC(C)(C)c1ccc(CN(Cc2cccc3oc(C(=O)O)cc23)S(=O)(=O)c2cccnc2)cc1
Ki [1]: 15 nM

CC(C)(C)c1ccc(CN(Cc2ccc3cc(C(=O)O)oc3c2)S(=O)(=O)c2cccnc2)cc1
Ki [1]: 433 nM

O=C(O)CNc1cccc(CN(Cc2ccc(-n3cncn3)cc2)S(=O)(=O)c2cccnc2)n1
EC50 [2]: 43 nM

O=C(O)CNc1cccc(CN(Cc2ccc(-c3ccc(F)cc3)cc2)S(=O)(=O)c2cccnc2)n1
EC50 [2]: 35 nM

O=C(O)CNc1cccc(CN(Cc2ccc(C(F)(F)F)cc2)S(=O)(=O)c2cccnc2)n1
EC50 [2]: 119 nM

CC(C)(C)c1ccc(CN(Cc2cccc(NCCC(=O)O)n2)S(=O)(=O)c2cccnc2)cc1
EC50 [2]: 83 nM

CC(C)(C)c1ccc(CN(Cc2cccc(NCC(=O)O)n2)S(=O)(=O)c2cccc(Cl)c2)cc1
EC50 [2]: 620 nM

CC(C)C1(c2ccc(CN(Cc3cccc(NCC(=O)O)n3)S(=O)(=O)c3cccnc3)cc2)CC1
EC50 [2]: 18 nM

O=C(O)CNc1cccc(CN(Cc2ccc(C3CCCCC3)cc2)S(=O)(=O)c2cccnc2)n1
EC50 [2]: 29 nM

O=C(O)CNc1cccc(CN(Cc2ccc(-c3ccccn3)cc2)S(=O)(=O)c2cccnc2)n1
EC50 [2]: 1.6 nM

CC(C)(C)c1ccc(CN(Cc2cccc(NCC(=O)O)n2)S(=O)(=O)c2ccccc2Cl)cc1
EC50 [2]: > 1000 nM

O=C(O)CNc1cccc(CN(Cc2ccc(-c3ccnnc3)cc2)S(=O)(=O)c2cccnc2)n1
EC50 [2]: 307 nM

CC(C)(C)C1CCC(CN(Cc2cccc(NCC(=O)O)n2)S(=O)(=O)c2cccnc2)CC1 (stereo unspecified)
EC50 [2]: 649 nM

CN(CC(=O)O)c1cccc(CN(Cc2ccc(C(C)(C)C)cc2)S(=O)(=O)c2cccnc2)n1
EC50 [2]: 283 nM

CC(C)(C)c1ccc(CN(Cc2csc(NCC(=O)O)n2)S(=O)(=O)c2cccnc2)cc1
EC50 [2]: 360 nM

CC(C)(C)c1ccc(CN(Cc2ccc3ccn(CC(=O)O)c3c2)S(=O)(=O)c2cccnc2)cc1
EC50 [2]: > 1000 nM

O=C(O)CNc1cccc(CN(Cc2ccc(-c3ccc(Cl)cc3)cc2)S(=O)(=O)c2cccnc2)n1
EC50 [2]: 75 nM

O=C(O)CNc1cccc(CN(CCCCCc2ccccc2)S(=O)(=O)c2cccnc2)n1
EC50 [2]: 118 nM

COc1ccc(S(=O)(=O)N(Cc2ccc(C(C)(C)C)cc2)Cc2cccc(NCC(=O)O)n2)cc1
EC50 [2]: 19 nM

CC(C)(C)c1ccc(CN(Cc2cccc(NCC(=O)O)n2)S(C)(=O)=O)cc1
EC50 [2]: 91 nM

CC(C)(C)c1ccc(CN(Cc2cccc(NCC(=O)O)n2)S(=O)(=O)c2ccccc2F)cc1
EC50 [2]: 45 nM

CC(C)(C)c1cccc(CN(Cc2cccc(NCC(=O)O)n2)S(=O)(=O)c2cccnc2)c1
EC50 [2]: 109 nM

CC(C)(C)c1ccc(CN(Cc2ccnc(NCC(=O)O)c2)S(=O)(=O)c2cccnc2)cc1
EC50 [2]: > 1000 nM

CC(C)(C)c1ccc(CN(Cc2cc(NCC(=O)O)ccn2)S(=O)(=O)c2cccnc2)cc1
EC50 [2]: > 1000 nM

CCC1(c2ccc(CN(Cc3cccc(NCC(=O)O)n3)S(=O)(=O)c3cccnc3)cc2)CCC1
EC50 [2]: 13 nM

CCCCC[C@H](O)/C=C/[C@H]1[C@H](O)CC(=O)[C@@H]1C/C=C\CCCC(=O)O [DINOPROSTONE]
IC50 [3]: < 30 nM

CC(C)OC(=O)CNc1cccc(CN(Cc2ccc(-n3cccn3)cc2)S(=O)(=O)c2cccnc2)n1 [OMIDENEPAG ISOPROPYL]
IC50 [1]: 4180 nM | IC50 [3]: > 10000 nM | IC50 [4]: > 10000 nM | IC50 [5]: > 10000 nM | Papp at 5 h, 100 µM [6]: 28 ×10⁻⁶ cm/s | Activity [7]: Dose-dependent effect | Activity [8]: Active

O=C(O)CNc1cccc(CN(Cc2ccc(-n3cccn3)cc2)S(=O)(=O)c2cccnc2)n1 [OMIDENEPAG]
IC50 [1]: 10 nM | EC50 [2]: 1.1 nM | IC50 [3]: > 10000 nM | IC50 [4]: > 10000 nM | IC50 [5]: 5480 nM | Papp A→B at 10 µM [9]: 0.28 ×10⁻⁶ cm/s | Papp A→B at 10 µM [10]: 0.59 ×10⁻⁶ cm/s | Papp at 5 h, 100 µM [6]: 0.9 ×10⁻⁶ cm/s | Drug metabolism [11]: 57 pmol/min/mg | IC50 [12]: > 20000 nM | IC50 [13]: > 20000 nM | IC50 [14]: > 20000 nM | IC50 [15]: > 20000 nM | IC50 [16]: > 20000 nM | Activity [17]: Not Active | Activity [18]: Not Active | Ratio EC50 [19]: > 10 | Activity [20]: Active
